Results: ChEMBL document CHEMBL3259774, “Antimycobacterial activity of chiral aminoalcohols with camphane scaffold” (Eur J Med Chem, 2014)
pIC50: −log10 of the molar value. In brackets after ≈: the same amount, converted by molar mass. Counter-ions that a name gives are not always drawn.

What was measured:
[1] = system: Mycobacterium tuberculosis; assay: Antimycobacterial activity against Mycobacterium tuberculosis H37Rv assessed as growth inhibition after 45 days; type: functional
How it was run: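 Canetti proportion method on Löwenstein–Jensen egg medium. Each compound was added as a sterile DMSO suspension/solution before coagulation (30 min at 85 °C) and tested at five concentrations. Tubes were inoculated with 10⁵ cells/ml and incubated 45 days at 37 °C. Colony counts were expressed as percent of drug-free control. MIC is the lowest concentration giving complete inhibition (0% growth).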

[2] = system: HEK-293T; assay: Cytotoxicity against HEK293T cells after 72 hrs by MTT assay; type: cell-based; conditions: Homo sapiens
How it was run: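 HEK 293T cells grown in RPMI-1640 with 10% heat-inactivated foetal calf serum and 2 mM L-glutamine, 37 °C, 5% CO2. Cells seeded at […] cells/ml, grown 24 h, then exposed 72 h to compounds serially diluted from fresh DMSO stocks (final DMSO ≤0.5%), ≥8 wells per concentration. MTT added for 4 h at 37 °C, formazan dissolved in 5% HCOOH/2-propanol, read at 580 nm. Survival expressed as % of untreated control; IC50 from sigmoidal curve fit.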

SMILES | MIC [1] [µM] | pIC50 [2]
CC1(C)[C@@H]2CC[C@@]1([C@H](O)CN1CCN(c3ccccc3F)CC1)C(=O)C2 | 0.28 (≈ 0.101 µg/mL) | 3.92
CC(C)N(C[C@H](O)[C@]12CC[C@H](CC1=O)C2(C)C)C(C)C | 0.37 (≈ 0.104 µg/mL) | 3.78
CC(C)N(C[C@@H](O)[C@]12CC[C@H](CC1=O)C2(C)C)C(C)C | 10.7 (≈ 3 µg/mL) | 
CC1(C)[C@@H]2CC[C@@]1([C@@H](O)CN1CCCC1)C(=O)C2 | 19.9 (≈ 5 µg/mL) | 
CC1(C)[C@@H]2CC[C@@]1([C@@H](O)CN1CCCCC1)C(=O)C2 | 0.38 (≈ 0.101 µg/mL) | 3.84
CC1(C)[C@@H]2CC[C@@]1([C@H](O)CN1CCCCC1)C(=O)C2 | 18.8 (≈ 5 µg/mL) | 
CC1CCN(C[C@H](O)[C@]23CC[C@H](CC2=O)C3(C)C)CC1 | 0.72 (≈ 0.201 µg/mL) | 3.80
CC1CCN(C[C@@H](O)[C@]23CC[C@H](CC2=O)C3(C)C)CC1 | 0.36 (≈ 0.101 µg/mL) | 3.77
CN1CCN(C[C@H](O)[C@]23CC[C@H](CC2=O)C3(C)C)CC1 | 17.8 (≈ 5 µg/mL) | 
CN1CCN(C[C@@H](O)[C@]23CC[C@H](CC2=O)C3(C)C)CC1 | 17.8 (≈ 5 µg/mL) | 
CC1(C)[C@@H]2CC[C@@]1([C@@H](O)CN1CCN(c3ccccc3)CC1)C(=O)C2 | 14.6 (≈ 5 µg/mL) | 
CC1(C)[C@@H]2CC[C@@]1([C@H](O)CN1CCN(c3ccccc3)CC1)C(=O)C2 | 14.6 (≈ 5 µg/mL) | 
CC1(C)[C@@H]2CC[C@@]1([C@@H](O)CN1CCN(c3ccccc3F)CC1)C(=O)C2 | 0.28 (≈ 0.101 µg/mL) | 3.89
CC1(C)[C@@H]2CC[C@@]1([C@@H](O)CN1CCN(c3ccc(F)cc3)CC1)C(=O)C2 | 0.28 (≈ 0.101 µg/mL) | 4.09
CC1(C)[C@@H]2CC[C@@]1([C@H](O)CN1CCN(c3ccc(F)cc3)CC1)C(=O)C2 | 0.28 (≈ 0.101 µg/mL) | 4.19
CC1(C)[C@@H]2CC[C@@]1([C@@H](O)CN1CCN(c3ccc(Cl)cc3)CC1)C(=O)C2 | 7.96 (≈ 3 µg/mL) | 5.07
CC1(C)[C@@H]2CC[C@@]1([C@H](O)CN1CCN(c3ccc(Cl)cc3)CC1)C(=O)C2 | 0.27 (≈ 0.102 µg/mL) | 5.04
CC1(C)[C@@H]2CC[C@@]1([C@@H](O)CN1CCOCC1)C(=O)C2 | 0.37 (≈ 0.0989 µg/mL) | < 3.70
CC1(C)[C@@H]2CC[C@@]1([C@H](O)CN1CCOCC1)C(=O)C2 | 18.7 (≈ 5 µg/mL) | 
CC1(C)[C@@H]2CC[C@@]1([C@@H](O)CN1CCSCC1)C(=O)C2 | 17.6 (≈ 5 µg/mL) | 
CC1(C)[C@@H]2CC[C@@]1([C@H](O)CN1CCSCC1)C(=O)C2 | 17.6 (≈ 5 µg/mL) | 
CC[C@@H](CO)NCCN[C@@H](CC)CO [ETHAMBUTOL HYDROCHLORIDE] | 7.22 | 
